Data on 26 compounds can be found in ChEMBL document CHEMBL3407378, “Design, synthesis and biological evaluation of novel 7-alkylamino substituted benzo[a]phenazin derivatives as dual topoisomerase I/II inhibitors” (Eur J Med Chem, 2015).

Assay [1] is described as follows: Cytotoxicity against human HL60 cells after 48 hrs by MTT assay. It is filed as functional, cell-based. The following applies: HL-60, 48 h. The essentials:
(§1)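 Cells seeded 1 × 10^4 per well and incubated overnight, then given compound at 0–50 µM for 48 h. MTT added (20 µL of 5 mg/mL stock) for 4 h at 37 °C; formazan dissolved in DMSO, absorbance read at 570 nm. Triplicates; IC50 from mean OD versus concentration curves.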

In another assay the test system is K562. The assay is described as follows: Cytotoxicity against human K562 cells after 48 hrs by MTT assay. In kind it is functional, cell-based. The following applies: K562, 48 h. The gist of the method:
as §1

The test system of a further assay is HeLa. Description: Cytotoxicity against human HeLa cells after 48 hrs by MTT assay. In kind it is functional, cell-based. The essentials:
as §1

Another assay relates to A549. Description: Cytotoxicity against human A549 cells after 48 hrs by MTT assay. In kind it is functional, cell-based. The following applies: A549, 48 h. The essentials:
as §1

Assay [2] concerns the target T1, DNA topoisomerase 1 (Homo sapiens) (UniProt P11387).
T1 sequence (whole entry): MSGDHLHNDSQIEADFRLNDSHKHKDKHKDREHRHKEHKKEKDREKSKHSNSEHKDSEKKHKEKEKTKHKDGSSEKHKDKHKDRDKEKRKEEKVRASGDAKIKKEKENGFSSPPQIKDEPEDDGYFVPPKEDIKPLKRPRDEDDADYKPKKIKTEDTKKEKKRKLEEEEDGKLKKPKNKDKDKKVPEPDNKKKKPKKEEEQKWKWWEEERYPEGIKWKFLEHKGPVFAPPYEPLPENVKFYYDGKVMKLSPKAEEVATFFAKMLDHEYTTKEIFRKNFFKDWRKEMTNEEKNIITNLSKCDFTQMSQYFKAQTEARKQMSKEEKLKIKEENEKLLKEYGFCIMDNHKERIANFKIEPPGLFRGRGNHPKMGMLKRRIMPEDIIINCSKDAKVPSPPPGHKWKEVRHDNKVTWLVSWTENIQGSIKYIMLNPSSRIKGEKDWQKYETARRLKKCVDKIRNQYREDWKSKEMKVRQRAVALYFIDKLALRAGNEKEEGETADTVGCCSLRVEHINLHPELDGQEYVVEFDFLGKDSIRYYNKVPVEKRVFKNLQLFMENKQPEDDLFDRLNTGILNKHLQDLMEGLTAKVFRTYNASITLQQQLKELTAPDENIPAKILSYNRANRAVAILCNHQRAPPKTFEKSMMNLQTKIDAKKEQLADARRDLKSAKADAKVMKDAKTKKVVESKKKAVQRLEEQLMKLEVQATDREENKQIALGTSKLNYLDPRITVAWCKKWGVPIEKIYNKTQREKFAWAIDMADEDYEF
The assay is described as follows: Inhibition of Topo 1 (unknown origin)-mediated relaxation of supercoiled pBR322 plasmid at 25 uM after 30 mins by agarose gel electrophoresis. The essentials:
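Topo I with supercoiled pBR322 and compound, 30 min at 37 °C. Stopped with SDS/bromophenol blue/glycerol dye; run on 1% agarose gel in TAE for 1 h and stained with Gel Red.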

Assay [3] has as its target DNA topoisomerase 2-alpha (Homo sapiens) (UniProt P11388). Description: Inhibition of human Topo 2-mediated relaxation of supercoiled pBR322 plasmid at 25 uM after 30 mins by agarose gel electrophoresis.
The target is the same in assay [4]. Description: Inhibition of human Topo 2-mediated relaxation of supercoiled pBR322 plasmid at 25 to 50 uM after 30 mins by agarose gel electrophoresis.
Assay [5] shares this target. The assay is described as follows: Inhibition of human Topo 2 ATPase domain expressed in yeast BCY123 strain at 25 uM after 1 hr by nonisotopic malachite green assay. The essentials: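 Human Topo II ATPase domain overexpressed in yeast BCY123 and purified. Assay buffer: 100 mM Tris-HCl pH 7.4, 20 mM KCl, 6 mM MgCl2. Reaction of 25 µL with compound, started with 1 mM ATP, 1 h at 37 °C. Phosphate detected with malachite green at OD620. No-enzyme background set as 100% inhibition and enzyme-only as 0%.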

Activity calls are given as the source filed them. The rule behind the calls is not given here. A value given as a limit tells only on which side of the number the result lay.

Chain of DNA topoisomerase 2-alpha (Homo sapiens) (P11388 whole entry): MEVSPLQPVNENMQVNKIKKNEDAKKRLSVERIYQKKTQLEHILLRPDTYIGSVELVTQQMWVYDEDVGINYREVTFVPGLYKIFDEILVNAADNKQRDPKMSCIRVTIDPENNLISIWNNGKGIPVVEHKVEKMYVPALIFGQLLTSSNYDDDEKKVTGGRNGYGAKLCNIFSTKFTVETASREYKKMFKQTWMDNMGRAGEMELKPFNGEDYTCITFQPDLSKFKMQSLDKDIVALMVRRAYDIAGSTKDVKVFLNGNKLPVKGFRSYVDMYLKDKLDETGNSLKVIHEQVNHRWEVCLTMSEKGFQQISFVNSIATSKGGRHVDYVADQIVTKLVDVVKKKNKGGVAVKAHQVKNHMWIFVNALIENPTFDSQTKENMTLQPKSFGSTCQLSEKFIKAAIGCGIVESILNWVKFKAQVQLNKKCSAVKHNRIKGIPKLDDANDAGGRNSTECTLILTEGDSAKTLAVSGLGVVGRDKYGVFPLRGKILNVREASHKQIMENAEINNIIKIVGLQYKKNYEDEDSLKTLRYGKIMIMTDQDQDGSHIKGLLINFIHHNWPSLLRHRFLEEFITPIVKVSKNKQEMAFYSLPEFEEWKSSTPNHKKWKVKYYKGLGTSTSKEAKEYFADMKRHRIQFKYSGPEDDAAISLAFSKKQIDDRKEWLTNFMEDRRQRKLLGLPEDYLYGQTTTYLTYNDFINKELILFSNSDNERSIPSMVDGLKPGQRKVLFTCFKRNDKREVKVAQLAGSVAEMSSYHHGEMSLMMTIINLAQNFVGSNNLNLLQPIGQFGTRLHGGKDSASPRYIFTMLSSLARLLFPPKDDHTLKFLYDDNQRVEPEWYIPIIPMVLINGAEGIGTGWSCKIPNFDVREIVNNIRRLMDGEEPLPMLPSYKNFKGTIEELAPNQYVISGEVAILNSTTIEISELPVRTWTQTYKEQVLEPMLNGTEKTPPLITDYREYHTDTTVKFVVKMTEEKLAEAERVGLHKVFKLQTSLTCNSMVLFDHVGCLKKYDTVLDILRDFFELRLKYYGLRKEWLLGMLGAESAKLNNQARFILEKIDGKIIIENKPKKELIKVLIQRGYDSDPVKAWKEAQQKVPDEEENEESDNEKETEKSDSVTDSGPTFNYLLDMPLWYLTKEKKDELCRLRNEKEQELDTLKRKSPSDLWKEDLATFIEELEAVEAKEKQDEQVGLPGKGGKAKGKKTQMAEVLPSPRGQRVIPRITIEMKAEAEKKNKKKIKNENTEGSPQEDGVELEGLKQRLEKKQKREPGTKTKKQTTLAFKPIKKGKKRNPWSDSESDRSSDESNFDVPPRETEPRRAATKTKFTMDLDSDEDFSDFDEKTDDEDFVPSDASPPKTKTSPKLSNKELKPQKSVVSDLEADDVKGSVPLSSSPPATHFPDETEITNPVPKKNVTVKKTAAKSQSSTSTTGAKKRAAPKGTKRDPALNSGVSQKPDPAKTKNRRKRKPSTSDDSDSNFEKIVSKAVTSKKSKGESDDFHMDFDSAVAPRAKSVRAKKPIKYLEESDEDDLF

Turning to `COc1ccc2c3nc4ccccc4n(CCN(C)C)c-3cc(=O)c2c1`, the IC50 amounted to 2.85 µM in assay [1], 18.4 µM in the assay on K562, 18.9 µM in the assay with HeLa and 38.5 µM in the assay on A549.

In the case of `COc1ccc2nc3c4ccccc4c(=O)cc-3n(CCCN(C)C)c2c1`, the “Topo I relaxation inhibition (active/not active)” value in assay [2] is “Active”. The IC50 in assay [1] came to 0.18 µM; with K562, 5.53 µM; with HeLa, 5.51 µM; with A549 it was 30.5 µM.

On to `O=c1cc2n(CCCN3CCCCC3)c3ncccc3nc-2c2ccccc12`, for which the “Topo I relaxation inhibition (active/not active)” value in assay [2] was “inactive”. Also, the “Topo 2 inhibition (active/not active)” value in assay [3] was “inactive”. Also, the IC50 in assay [1] stood at 0.63 µM; in the assay on K562, 38.4 µM; in the assay with HeLa, 20.4 µM; in the assay on A549, 19.9 µM.

In the case of `O=c1cc2n(CCCN3CCOCC3)c3ccccc3nc-2c2ccccc12`, the IC50 in assay [1] is 1.28 µM; in the assay with K562, 25.2 µM; in the assay on HeLa, > 50 µM; with A549, 45.4 µM.

In the case of `O=c1cc2n(CCN3CCCCC3)c3ccccc3nc-2c2ccccc12`, the “Topo I relaxation inhibition (active/not active)” value in assay [2] is “inactive”. In assay [4], the “Topo 2 inhibition (active/not active)” value was “Active”. Moreover, the IC50 in assay [1] is 0.93 µM; in the assay on K562 it was 25.2 µM; in the assay on HeLa, 32 µM; with A549 it was 37.3 µM.

On to `CCCn1c2cc(=O)c3ccccc3c-2nc2ccccc21`, for which the “Topo 2 inhibition (active/not active)” value in assay [4] was “inactive”. Besides, the IC50 is 32.1 µM in assay [1], > 40 µM in the assay on K562, > 50 µM in the assay with HeLa and > 50 µM in the assay on A549.

On to `COc1ccc2c3nc4cc(Cl)ccc4n(CCCN(C)C)c-3cc(=O)c2c1`, for which the IC50 in assay [1] was determined as 6.43 µM; in the assay with K562, 22.8 µM; in the assay with HeLa, 43 µM; with A549 it was 31.5 µM.

Take `CN1CCN(CCCn2c3cc(=O)c4ccccc4c-3nc3ccccc32)CC1`: the IC50 in assay [1] is 1.22 µM; with K562, 24 µM; in the assay with HeLa it was 26.7 µM; in the assay on A549, 23.6 µM.

Consider `CN(C)CCn1c2cc(=O)c3ccccc3c-2nc2ccccc21`, for which the “Topo I relaxation inhibition (active/not active)” value in assay [2] was “Active”. In addition, the “Topo 2 inhibition (active/not active)” value in assay [4] is “Active”. For the same compound, the half-inhibitory concentration (IC50) in assay [1] stood at 0.31 µM; in the assay on K562, 24.6 µM; in the assay on HeLa, 9.91 µM; in the assay with A549 it was 22.3 µM.

In the case of `CN1CCN(CCn2c3cc(=O)c4ccccc4c-3nc3ccccc32)CC1`, the “Topo I relaxation inhibition (active/not active)” value in assay [2] was “Active”. Besides, the IC50 in assay [1] was determined as 0.38 µM; in the assay on K562 it was 21.6 µM; in the assay with HeLa, 28.9 µM; in the assay on A549, 25.3 µM.

Consider `CN(C)CCCn1c2cc(=O)c3ccccc3c-2nc2cccnc21`, for which the “Topo I relaxation inhibition (active/not active)” value in assay [2] was “inactive”. Also, the “Topo 2 inhibition (active/not active)” value in assay [3] was “inactive”. Further, the IC50 in assay [1] came to 0.62 µM; in the assay on K562 it was 36.8 µM; with HeLa, 4.52 µM; with A549, 20.4 µM.

As to `O=c1cc2n(CCCN3CCCCC3)c3ccccc3nc-2c2ccccc12`, the “Topo I relaxation inhibition (active/not active)” value in assay [2] was “inactive”. Also, the “Topo 2 inhibition (active/not active)” value in assay [4] is “Active”. The IC50 in assay [1] amounted to 0.52 µM; in the assay with K562, 10.3 µM; with HeLa it was 27.4 µM; in the assay on A549 it was 33 µM.

On to `CCN(CC)CCCCn1c2cc(=O)c3ccccc3c-2nc2ccccc21`, for which the IC50 worked out at 0.22 µM in assay [1], 26 µM in the assay with K562, 29.4 µM in the assay with HeLa and 18.9 µM with A549.

Take `CCN(CC)CCCn1c2cc(=O)c3cc(OC)ccc3c-2nc2ccccc21`: in assay [2], the “Topo I relaxation inhibition (active/not active)” value is “inactive”. For the same compound, the IC50 in assay [1] is 0.23 µM; in the assay on K562, 22 µM; in the assay with HeLa, 25.9 µM; in the assay on A549 it was 22.9 µM.

As for `O=c1cc2n(CCCN3CCCC3)c3ccccc3nc-2c2ccccc12`, the IC50 is 0.22 µM in assay [1], 25.2 µM in the assay on K562, 30.3 µM in the assay on HeLa and 35.7 µM with A549.

For the compound `COc1ccc2c(c1)nc1c3ccccc3c(=O)cc-1n2CCCN(C)C`, the “Topo I relaxation inhibition (active/not active)” value in assay [2] is “inactive”. In addition, the IC50 in assay [1] stood at 0.96 µM; in the assay with K562, 20.2 µM; with HeLa, 24.9 µM; in the assay with A549, 25.9 µM.

Regarding `COc1ccc2c(=O)cc3n(CCCN(C)C)c4ccccc4nc-3c2c1`, the “Topo I relaxation inhibition (active/not active)” value in assay [2] was “Active”. The “Topo 2 inhibition (active/not active)” value in assay [3] was “Active”. The IC50 was determined as 0.22 µM in assay [1], 7.13 µM with K562, 29.9 µM in the assay on HeLa and 33 µM in the assay on A549.

On to `COc1ccc2c3nc4ccccc4n(CCCN(C)C)c-3cc(=O)c2c1`, for which, in assay [2], the “Topo I relaxation inhibition (active/not active)” value was “inactive”. Further, the concentration for half-maximal inhibition (IC50) in assay [1] is 0.15 µM; in the assay with K562, 6.12 µM; in the assay with HeLa, 28.4 µM; in the assay on A549, 24.6 µM.

Turning to `COc1ccc2c(c1)nc1c3ccc(OC)cc3c(=O)cc-1n2CCCN(C)C`, in assay [2], the “Topo I relaxation inhibition (active/not active)” value was “inactive”. For the same compound, the IC50 in assay [1] is 0.65 µM; in the assay with K562, 22 µM; with HeLa it was 6.52 µM; with A549, 34.5 µM.

As to `CCN(CC)CCn1c2cc(=O)c3ccccc3c-2nc2ccccc21`, the half-maximal inhibitory concentration (IC50) in assay [1] amounted to 0.31 µM; with K562, 25.6 µM; in the assay with HeLa, 25.4 µM; with A549, 29.2 µM.

In the case of `COc1cc([C@@H]2c3cc4c(cc3[C@@H](O[C@@H]3O[C@@H]5CO[C@@H](C)O[C@H]5[C@H](O)[C@H]3O)[C@H]3COC(=O)[C@H]23)OCO4)cc(OC)c1O` [ETOPOSIDE], the IC50 in assay [1] came to 0.06 µM; in the assay with K562, 1.64 µM; in the assay on HeLa, 0.54 µM; in the assay on A549, 8.91 µM.

Regarding `CN(C)CCCn1c2cc(=O)c3ccccc3c-2nc2cc(Cl)ccc21`, the IC50 in assay [1] amounted to 1.08 µM; in the assay with K562 it was 20.4 µM; in the assay with HeLa it was 29.6 µM; with A549, 38.4 µM.

Take `O=C1C=CC(=O)c2ccccc21`: in assay [5], the inhibition was determined as 56%.

Consider `O=c1cc2n(CCN3CCOCC3)c3ccccc3nc-2c2ccccc12`, for which the IC50 in assay [1] was 6.91 µM; in the assay on K562 it was > 40 µM; in the assay with HeLa, > 50 µM; with A549 it was > 50 µM.

`CN(C)CCCn1c2cc(=O)c3ccccc3c-2nc2ccccc21`: the “Topo I relaxation inhibition (active/not active)” value in assay [2] was “Active”. Besides, in assay [4], the “Topo 2 inhibition (active/not active)” value is “Active”. The half-maximal inhibitory concentration (IC50) in assay [1] amounted to 0.21 µM; in the assay on K562, 5.93 µM; in the assay with HeLa, 8.41 µM; with A549, 13.5 µM.

On to `CCN(CC)CCCn1c2cc(=O)c3ccccc3c-2nc2ccccc21`, for which the IC50 in assay [1] stood at 1.5 µM; with K562, 24.8 µM; in the assay with HeLa it was 44.5 µM; in the assay with A549, 37.4 µM.
